Reference: ChEMBL document CHEMBL4138133, “2,3-Dihydro-3β-methoxy Withaferin-A Protects Normal Cells against Stress: Molecular Evidence of Its Potent Cytoprotective Activity” (J Nat Prod, 2017)
Active and inactive are the calls of the source. The calls are words filed in the database; no cut-off is given here.

Legend:
[1] = tested on: TIG-3; experiment: Induction of oxidative stress in human TIG3 cells assessed as increase in CARF expression level at 0.6 uM by immunoblot analysis; type: cell-based; conditions: tig-3, 0.6 µM
Method in brief: (§1)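 TIG-3 cells treated with compound, lysed in NP40 buffer (centrifuged 20 min, 4 °C); 10−20 μg protein immunoblotted for indicated proteins; band quantitation from three independent experiments, Student's t or Mann−Whitney test.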

[2] = tested on: TIG-3; experiment: Induction of oxidative stress in human TIG3 cells assessed as increase in GADD45alpha mRNA levels by RT-PCR analysis; type: cell-based
Method in brief: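 Total RNA from treated TIG-3 cells; cDNA from 2 μg RNA; PCR 95 °C 10 min, 30 cycles (95 °C 45 s, 58 °C 1 min, 72 °C 45 s), 72 °C 10 min; products on 0.8% agarose, band densitometry; three independent experiments.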

[3] = target: Mitogen-activated protein kinase 3 (Homo sapiens) (UniProt P27361); experiment: Induction of ERK1 phosphorylation at Thr202 residues in H2O2 treated human TIG3 cells pretreated with H2O2 for 2 hrs followed by compound addition by immuno fluorescence staining based analysis
Chain of Mitogen-activated protein kinase 3 (Homo sapiens) (P27361 whole entry): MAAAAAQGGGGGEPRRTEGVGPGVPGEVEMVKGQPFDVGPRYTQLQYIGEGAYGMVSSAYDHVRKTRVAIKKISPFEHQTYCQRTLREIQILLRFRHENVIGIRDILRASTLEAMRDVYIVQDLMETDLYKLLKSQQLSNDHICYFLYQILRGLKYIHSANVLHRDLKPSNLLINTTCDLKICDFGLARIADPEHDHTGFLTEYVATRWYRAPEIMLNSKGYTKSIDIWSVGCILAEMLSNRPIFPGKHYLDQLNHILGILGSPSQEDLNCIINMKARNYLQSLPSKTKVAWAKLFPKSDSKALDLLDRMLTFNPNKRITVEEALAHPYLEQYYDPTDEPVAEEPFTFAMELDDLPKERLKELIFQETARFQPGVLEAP
Method in brief: (§2)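 TIG-3 fibroblasts (DMEM, 10% FBS, 37 °C) stressed with H2O2 (500 μM, 2 h) or UV (50 mJ/cm2), then recovered in compound-supplemented medium. Cells fixed in chilled absolute methanol and immunostained for the marker. Images taken by fluorescence microscopy and staining intensity quantified. Triplicate experiments.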

[4] = target: Mitogen-activated protein kinase 3 (Homo sapiens) (UniProt P27361); experiment: Induction of ERK1 phosphorylation at Thr202 residues in H2O2 treated human TIG3 cells at 0.6 uM pretreated with H2O2 for 2 hrs followed by compound addition by immunoblot analysis
Method in brief: (§3)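 TIG-3 cells stressed with H2O2 (500 μM, 2 h), then recovered in medium containing 0.3 or 0.6 μM compound. Lysed in NP40 buffer; 10−20 μg protein immunoblotted for pAkt Ser473, p-p38 Thr180/Tyr182, p-p44/42 Thr202/Tyr204, β-catenin, survivin, Bcl-2 or full-length PARP-1. Triplicate experiments.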

[5] = tested on: TIG-3; experiment: Cytoprotective activity against UV irradiation-induced stress in human TIG3 cells assessed as increase in cell survival at 3 uM irradiated with 50 mJ/cm2 of UV radiations followed by compound addition measured after 72 hrs by crystal violet staining based assay; type: functional
[6] = tested on: WI-38; experiment: Cytotoxicity against human WI38 cells assessed as reduction in cell viability at 1 to 10 uM after 72 hrs; type: cell-based; conditions: wi-38, 72 h
Method in brief: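 Normal fibroblasts in DMEM/10% FBS at 37 °C given 0.15 to 50 μM compound for 48 or 72 h; viability determined; triplicate, mean ± SEM.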

[7] = species: Homo sapiens; experiment: Induction of AKT/p38/p44 MAPK-mediated survivin expression level in H2O2 treated human TIG3 cells at 0.6 uM pretreated with H2O2 for 2 hrs followed by compound addition by immunoblot analysis; method in brief: as §3
[8] = target: MAP kinase p38 (Homo sapiens) (UniProt O15264+Q15759+Q16539+P53778); experiment: Induction of p38 MAPK phosphorylation at Thr180/Tyr182 residues in H2O2 treated human TIG3 cells at 0.6 uM pretreated with H2O2 for 2 hrs followed by compound addition by immunoblot analysis; method in brief: as §3
[9] = tested on: TIG-3; experiment: Cytoprotective activity against H2O2-induced oxidative stress in human TIG3 cells assessed as decrease in CARF level pretreated with H2O2 for 2 hrs followed by compound addition by immuno fluorescence staining based assay; type: functional, cell-based
[10] = tested on: TIG-3; experiment: Effect on p53 expression level in human TIG3 cells at 0.3 to 3 uM by immunoblot analysis; type: cell-based; conditions: tig-3, 3 µM; method in brief: as §1
[11] = tested on: WI-38; experiment: Cytotoxicity against human WI38 cells assessed as inhibition of colony formation by crystal violet staining based assay; type: cell-based
Method in brief: (§4)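 500 cells/well seeded, cultured about 2 weeks with medium (control or compound-supplemented) renewed every fourth day; colonies fixed, stained, counted; triplicates, Student's t test.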

[12] = target: RAC-alpha serine/threonine-protein kinase (Homo sapiens) (UniProt P31749); experiment: Induction of Akt phosphorylation at Ser473 residues in H2O2 treated human TIG3 cells at 0.6 uM pretreated with H2O2 for 2 hrs followed by compound addition by immunoblot analysis; method in brief: as §3
Chain of RAC-alpha serine/threonine-protein kinase (Homo sapiens) (P31749 whole entry): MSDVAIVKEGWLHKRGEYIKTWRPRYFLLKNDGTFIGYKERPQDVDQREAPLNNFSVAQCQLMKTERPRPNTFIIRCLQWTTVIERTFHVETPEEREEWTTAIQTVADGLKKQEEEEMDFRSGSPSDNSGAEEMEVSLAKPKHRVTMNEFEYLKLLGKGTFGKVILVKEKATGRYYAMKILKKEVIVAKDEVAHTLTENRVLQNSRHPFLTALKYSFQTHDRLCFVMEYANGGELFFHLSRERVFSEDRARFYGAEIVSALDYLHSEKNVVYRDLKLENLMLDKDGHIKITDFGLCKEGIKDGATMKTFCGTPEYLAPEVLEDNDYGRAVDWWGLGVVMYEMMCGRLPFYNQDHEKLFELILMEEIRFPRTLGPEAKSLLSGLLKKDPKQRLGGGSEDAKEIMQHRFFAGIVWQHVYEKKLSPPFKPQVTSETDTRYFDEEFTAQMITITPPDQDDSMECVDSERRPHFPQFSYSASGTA

[13] = tested on: TIG-3; experiment: Cytoprotective activity against UV irradiation-induced stress in human TIG3 cells assessed as increase in cell survival irradiated with 50 mJ/cm2 of UV radiations followed by compound addition measured after 2 days by crystal violet staining based assay; type: functional
[14] = tested on: TIG-3; experiment: Cytotoxicity against human TIG3 cells assessed as inhibition of colony formation by crystal violet staining based assay; type: cell-based; method in brief: as §4
[15] = tested on: TIG-3; experiment: Cytotoxicity against human TIG3 cells assessed as cell death at 0.6 uM; type: cell-based; conditions: tig-3, 0.6 µM
Method in brief: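 Phase-contrast microscopy of morphology of control and treated normal human TIG-3 fibroblasts.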

[16] = tested on: TIG-3; experiment: Cytoprotective activity against cisplatin-induced stress in human TIG3 cells assessed as increase in cell survival pretreated with cisplatin for 24 hrs followed by compound addition measured after 2 days by crystal violet staining based assay; type: functional
[17] = tested on: TIG-3; experiment: Cytoprotective activity against H2O2-induced oxidative stress in human TIG3 cells assessed as decrease in 53BP1 level at 0.6 uM pretreated with H2O2 for 2 hrs followed by compound addition by immuno fluorescence staining based analysis; type: functional, cell-based; method in brief: as §2
[18] = tested on: TIG-3; experiment: Decrease in Nrf2 expression level in human TIG3 cells at 0.3 to 3 uM by immunoblot analysis; type: ADME, cell-based; conditions: tig-3, 3 µM; method in brief: as §1
[19] = tested on: TIG-3; experiment: Effect on p21 WAF1 expression level in human TIG3 cells at 0.3 to 3 uM by immunoblot analysis; type: ADME, cell-based; conditions: tig-3, 3 µM; method in brief: as §1
[20] = target: Mitogen-activated protein kinase 1 (Homo sapiens) (UniProt P28482); experiment: Induction of ERK2 phosphorylation at Tyr204 residues in H2O2 treated human TIG3 cells at 0.6 uM pretreated with H2O2 for 2 hrs followed by compound addition by immunoblot analysis; method in brief: as §3
Chain of Mitogen-activated protein kinase 1 (Homo sapiens) (P28482 whole entry): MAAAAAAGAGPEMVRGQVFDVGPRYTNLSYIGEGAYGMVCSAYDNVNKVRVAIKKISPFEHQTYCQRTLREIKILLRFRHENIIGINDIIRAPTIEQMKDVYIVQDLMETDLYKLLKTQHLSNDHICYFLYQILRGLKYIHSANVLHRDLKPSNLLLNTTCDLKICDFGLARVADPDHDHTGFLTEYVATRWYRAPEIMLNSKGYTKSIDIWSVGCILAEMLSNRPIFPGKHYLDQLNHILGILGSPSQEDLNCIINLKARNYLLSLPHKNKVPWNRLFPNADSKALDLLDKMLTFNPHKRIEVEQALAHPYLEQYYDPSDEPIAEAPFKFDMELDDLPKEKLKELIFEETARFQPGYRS

[21] = tested on: TIG-3; experiment: Cytoprotective activity against H2O2-induced oxidative stress in human TIG3 cells assessed as increase in full length PARP level at 0.6 uM pretreated with H2O2 for 2 hrs followed by compound addition by immunoblot analysis; type: functional, cell-based; method in brief: as §3
[22] = tested on: TIG-3; experiment: Cytoprotective activity against UV irradiation-induced stress in human TIG3 cells assessed as decrease in CARF level irradiated with 50 mJ/cm2 of UV radiations followed by compound addition by immuno fluorescence staining based assay; type: functional, cell-based
[23] = tested on: TIG-3; experiment: Cytoprotective activity against H2O2-induced oxidative stress in human TIG3 cells assessed as decrease in gammaH2AX level at 0.6 uM pretreated with H2O2 for 2 hrs followed by compound addition by immuno fluorescence staining based analysis; type: functional, cell-based; method in brief: as §2
[24] = tested on: TIG-3; experiment: Cytotoxicity against human TIG3 cells assessed as decrease in ROS generation at 1.5 to 3 uM after 48 hrs; type: cell-based; conditions: tig-3, 48 h
[25] = tested on: TIG-3; experiment: Decrease in keap1 expression level in human TIG3 cells at 0.3 to 3 uM by immunoblot analysis; type: ADME, cell-based; conditions: tig-3, 3 µM; method in brief: as §1
[26] = tested on: TIG-3; experiment: Cytoprotective activity against human TIG3 cells assessed as increase in cell viability at 1.5 to 3 uM pretreated with Wi-A at 0.3 uM for 24 hrs followed by compound addition measured after 48 hrs; type: functional, cell-based
Method in brief: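 TIG-3 cells pretreated with 0.3 μM Wi-A for 24 h, then incubated with 1.5 or 3 μM compound for 48 h before viability was read. Triplicate, mean ± SEM.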

Structure (SMILES): CO[C@H]1CC(=O)[C@]2(C)[C@H]3CC[C@]4(C)[C@@H]([C@H](C)[C@H]5CC(C)=C(CO)C(=O)O5)CC[C@H]4[C@@H]3C[C@H]3O[C@]32[C@H]1O
- Activity [1]: Non-Toxic
- Activity [2]: Non-Toxic
- Activity [3]: Active
- Activity [4]: Active
- Activity [5]: Active
- Activity [6]: Non-Toxic
- Activity [7]: Active
- Activity [8]: Active
- Activity [9]: Active
- Activity [10]: Non-Toxic
- Activity [11]: Non-Toxic
- Activity [12]: Active
- Activity [13]: Dose-dependent effect
- Activity [14]: Non-Toxic
- Activity [15]: Non-Toxic
- Activity [16]: Dose-dependent effect
- Activity [17]: Active
- Activity [18]: Non-Toxic
- Activity [19]: Non-Toxic
- Activity [20]: Active
- Activity [21]: Active
- Activity [22]: Active
- Activity [23]: Active
- Activity [24]: Non-Toxic
- Activity [25]: Non-Toxic
- Activity [26]: Active
